B1: tRNA (parent)
chain: GUUCCGUUGGCGUAAUGGUAACGCGUCUCCCUCCUAAGGAGAAGACUGCGGGUUCGAGUCCCGUACGGAACG

This sample holds only a part of the variants without activity. A value given as a limit tells only on which side of the number the result lay.

Our source for the yeast fitness values is the RNAGym collection of RNA variant scans (doi:10.1126/science.aae0568).

The variants in this data set derive from B1. As to the kind of experiment: yeast fitness relative to wild type (ratio to wild type); higher = fitter; tRNA-Arg(CCU), competitive growth, 37 C, YPD. A digest of the protocol: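 Variants of the tRNA-Arg(CCU) gene were chemically synthesised with a 3% per-site mutation rate across 69 sites and placed at the native genomic locus in Saccharomyces cerevisiae. Six parallel replicates of the pooled strains were competed in YPD at 37°C for 24 hours, and gene amplicons from the start and end populations were read by 100-nucleotide paired-end sequencing. Darwinian fitness relative to wild type was derived from changes in genotype frequencies. Genotypes required ≥ 100 starting reads, and estimates < 0.5 were set to 0.5.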
Consider GUACCGUUGGCGUAAUGGUAACGCGUCUCCCUCCUAAGGAGAAGACUGCGGGUUCGAGUCUCGUACAGAACG [U3A C61U G67A], for which the yeast fitness is 0.562. Take GUACCGUUGGCGUAAUGGUAACGCGUCUCCCUCCUAAGGAGAAGAAUGCGGGUUCAAGUCCCGUACGGAACG [U3A C46A G56A]: the yeast fitness was found to be 0.713.

For GUACCGUUGCCGUAAUGGUAACGCGUCUCCCUCCUUAGGCGAAGACUGCGGGUUCGAGUGCCGUACGGAGCG [U3A G10C A36U A40C C60G A70G], the yeast fitness is at most 0.5. As to GUACCUUUGGCCUAAUGGUAAAGCGUCUCCCUCCUAAGGAGAAGACUGCGGGUUGGAGUCCCGUACGGAACG [U3A G6U G12C C22A C55G], the yeast fitness was at most 0.5. In the case of GUACCGUUGGCGUAAUGGUAACGCGUCUCCCUCCUAAGGAGAAGAUUGUGGGCUCGAGUCCCGUACGGAACG [U3A C46U C49U U53C] it was at most 0.5; in that of GUACCGUUGGCGUAAUGGUAACGCGUCUCCCUCGUAAGGAGAAGGCUGCGGGUUCGAGUCCCGUACGGAACG [U3A C34G A45G], 0.537. In the case of GUACCAUUGGCGUAAUGGUAACGCGUCUCCCUCCUAAGGAGAAGACUGCGGGUUCGAGUCCCGUACGGAACG [U3A G6A] it was 0.981; in that of GUACCGUUGGCGUAAUGGUAACGCGUCUCCCUCCUAAGGAGAAGAAUGCGGGUUCGAGUCCCGUAUGGAACG [U3A C46A C66U], 0.734. In the case of GUACCGUUGGCGUAAUGGUAACGCGUCUCCCUCCUAAGGAGAAGAGCGCGGGUUCGAGUCCCGUACGGAACG [U3A C46G U47C] it was 0.675; in that of GUACCGUUGGCGUAAUGGUAACGCGUCUCCCUCAUAAGGAGAAGACUGCGGGUUCGAGUUCCGUACGGAACG [U3A C34A C60U], at most 0.5. Regarding GUACCCUUGGCGUAAUGGUAACGCGUCUCCCUCGUAACGAGAAGGCUGCGGGUUCGAGGCCCGUACGGAACG [U3A G6C C34G G38C A45G U59G], the yeast fitness was at most 0.5.

Consider GUACCGUUAGCGUAAUGGUAACGCGUCUUCCUCCUAAGGAGAAGACUGCGGGUUCGAGUCCCGUACGGAACG [U3A G9A C29U], for which the yeast fitness was 0.751.

With GUACCGUUGGCGUAAUGGUAACGCGUCUCCUUCCUAAGGAGAAGACUGCGGAUUCGAGUCCCGUACGGAACG [U3A C31U G52A], the yeast fitness came out at 0.614.

On to GUACCGUUAGCGUCAUGGUAACGCGUCUCCCUCCUAAGGAGAAGACUGCGGGUUUGAGUCCCGUACGGAGCG [U3A G9A A14C C55U A70G], for which the yeast fitness was at most 0.5.

On to GUACCGUUGGCGUAAUGGUAACGCGUCUCCCUCCUAAGGAGAAGACUGAGGGGUCGUGUCCCGUACGGAACG [U3A C49A U53G A57U], for which the yeast fitness was 0.798. For GUACCGUUAGCGUAAUGGUAACGCGUCGCCCUCCUAAGGAGAAGACUGCGGGUUCGAGUCCCGUACGGAACG [U3A G9A U28G] the value was at most 0.5; for GUACCGUUCGCGUAAUGGUAACGCGUGUCCCUCCUAAGGAGAAGACUGCGGGUUCGAGUCCCGUACGGAACG [U3A G9C C27G], at most 0.5; for GUACCGUUGGCGUAAUGGUAACGCGUCUCCCUCCUAAGGAGAAGACUGCGGGUUUGAGUCCCGUACGCAACG [U3A C55U G68C], 0.573. For GUACCGUUGGCGUAAUGGUAACGCGUCUCCCUCCUAAGGAGAAGACUGCGGGUUCGAGUUCCGUAGGGAACG [U3A C60U C66G] the value was 0.658; for GUACCGUUGGCGUAAUGGUAACGCGUCUCCUUCCUAAGGCGAAGACUACGGGUUCGAGUCCCGUACGCAACG [U3A C31U A40C G48A G68C], at most 0.5.

Regarding GUACCGUUGCCGUAAUGGUAACGCGUCUCCCUCCUUAGGCGAAGACUGCGGGUUCGAGUCCCGUACGGAACG [U3A G10C A36U A40C], the yeast fitness is at most 0.5.

With GUACCGUUGGCGUAAUGGUAACGCGUCUCCCUUCUAAGGAGACGACUGCGGGUUCGAGUCCCGUACGGAACG [U3A C33U A43C], the yeast fitness was at most 0.5. In the case of GUACCGUUGGCAUAAUGGUAACGGGUCUUCCUCCUGAGGAGAAGACUGCGGGUUCGAGUCCCGUACGGAACG [U3A G12A C24G C29U A36G] it was at most 0.5; in that of GUACCGUUGCCGUAAUGGUAACGCGUCUCCCUCCUUAGGCGAAGACUGCGGGUUCGAGUCCCGUGCGGAACG [U3A G10C A36U A40C A65G], at most 0.5. In the case of GUACCGUUGGCGUAAUGGUAACGCGUCUCCCUCCUAAGGAGAAGAUUACGGGUUCGAGUCCCGUACGGAACG [U3A C46U G48A] it was 0.695. For GUACCGUUGGCGUAAUGGUAACGCGUCUCCCUCCUAAGGAGAAGACUGCGGGUUCGAGUCCCGUAGGCAACG [U3A C66G G68C] the value was 0.623. On to GUACCGUUGGCGUAAUGGUAACGCGUCUCCCUCCUAAGGAGAAGACUGUGGGUUCGAGUCCCGUGCGGAACG [U3A C49U A65G], for which the yeast fitness worked out at 0.711.

GUACCGUUGACGUAAUGGUAACGCGUUUCCCUCCUAAGGUGAAGACUGCGGGUUCGAGUCCCGUACGGAACG [U3A G10A C27U A40U]: the yeast fitness is at most 0.5.

For the variant GUACCGUUAGCGUAAUGGUAACGCGUCUCCCUCCUAAGGAGAAGACUACGGGUUCGAGUCCCGUACGGAACG [U3A G9A G48A], the yeast fitness is 0.621. Regarding GUACCGUUGGCGUAAUGGUAACGCGUCUCCCUCCUAAGGAGAAGAAUGCGGGUUCGAGUCCCGUACGGAACG [U3A C46A], the yeast fitness was found to be 1.05. In the case of GUACCCUUGGCGUAAUGGUAACGCGUCUCCCUCCUAAGGAGAAGACUGCGGGUUUGAGUCCCAUACGGAACG [U3A G6C C55U G63A] it was at most 0.5. For GUACCGUUAGCGUGAUGGUAACGCGUCUCCCUCCUAAGGAGAAGACUGUGGGUUCGAGUCCCGUACGGAACG [U3A G9A A14G C49U] the value was at most 0.5; for GUACCAUUGGCGUAAAGGUAACGGGUCUCCCUCCUAUGGAGAAGACUGUGGGUUCGAGUCCUGUACGGAACG [U3A G6A U16A C24G A37U C49U C62U], 0.61; for GUACCGUUGGCGUAAUGGUAACGCGUCUCCUUCCUAAGGAGAAGACUGCGGGUUCGAGUCCCCUACCGUACG [U3A C31U G63C G67C A69U], 0.558. For GUACCGUUAGCGUAAUGGUGACGCGUCUCCCUCCUAAGGAGAAGACUGCGGGUUCGAGUCCCGUACGGAACG [U3A G9A A20G] the value was 0.665.

As for GUACCGUUGCCGUAAUGGUAACGGGUCUCCCUCCUAUAGAGAAGACUCCGGGUUCGAGUCCCGUACGGAACG [U3A G10C C24G A37U G38A G48C], the yeast fitness was at most 0.5.

For GUACCGUUCGCGUAAUGGUGACGCGUCUACCUCCUAAGGAGAAGACUGCGGGUUCGAGUCCCGUACGGAACG [U3A G9C A20G C29A], the yeast fitness was at most 0.5.
